# Compound activity as filed in PubChem BioAssay.
# NLRP3 yeast inh: NALP3 inflammasome inhibitors in reconstituted yeast, primary screen, luminescence, uHTS. 330,000 compounds, 0.39% hits. inhibition, % at 10 µM. Yeast reconstituted NLRP3/ASC/caspase-1, beta-gal luminescence, 24 h. AID 2825, 2010;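 active means inhibition of 50% or more; inactive means inhibition below 50%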;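 further: plate controls were induced DMSO wells for no effect and uninduced yeast grown without galactose for full effect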
# Arrestin-AP2 inh: inhibitors of beta-arrestin/AP2 binding, primary screen, biochemical, GPCR trafficking, flow cytometry | FITC-arrestin peptide / GST-AP2 beads; AP2 beta2 appendage carries R879A mutation | inhibition, % at 10 µM | 340,000 compounds, 0.31% hits;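 active means inhibition above a set limit, near 3 SD of compounds lacking own fluorescence, cut at about 54% in these data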;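 further: plate controls were DMSO wells for no effect and 5 µM unlabelled arrestin peptide for full effect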
#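 System: GST-AP2 R879A glutathione beads | Also added: FITC-arrestin peptide, 50 nM | Times: 12 min plus 1 h, RT | Signal: Bead flow cytometry, FITC channel | Buffer or medium: PBS with 0.05% Tween 20 and 0.1% BSA | Read-out basis: Percent drop in bead-associated FITC signal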
# DSG3 Ab inh: inhibitors of pemphigus antibody binding to DSG3, primary screen, biochemical, bead-based, flow cytometry, scFv-GFP. Desmoglein-3 (Homo sapiens), P32926. DSG3-coupled beads, scFv-anti-DSG3-GFP binding; active compounds read low. binding (percent of control), % at 10 µM. 310,000 compounds, 0.48% hits. AID 588358, 2011;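 active means binding more than 3 SD below its plate's average and above zero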;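 further: hits lower antibody fragment binding to DSG3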
# PolyA inh: polyadenylation inhibitors in yeast reporter cells, primary screen, luminescence, S. cerevisiae | activity score, % at 12 µM | AID 1875, 2009 | 300,000 compounds, 0.02% hits | S. cerevisiae SKY197-pL101 polyadenylation reporter, beta-gal luminescence; efflux-impaired pdr1/pdr3 knockout yeast; score 100 = 6 SD above DMSO;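 active means lowest replicate activity score at least 50, where 100 means six control SD above control mean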;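 further: yeast exposed to compound for 9 h at 30 °C; higher score means more reporter readthrough which indicates perturbed polyadenylation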
# NALP1 yeast inh: NALP1 inflammasome inhibitors in reconstituted yeast, colorimetric, S. cerevisiae, triplicate retest; S. cerevisiae NALP1/ASC/caspase-1 growth, X-gal OD620, 72 h; inhibition, % at 10 µM; 280,000 compounds, 0.61% hits; AID 2071, 2009; in the data active means inhibition mostly above about 24%, no sharp cut-off; inactive means mostly below about 32%
# ALR H2O2 inh: inhibitors of human ALR sulfhydryl oxidase, primary screen, biochemical, H2O2 detection, HRP-luminol luminescence, single point | purified ALR, DTT oxidation | inhibition, % (no concentration beside the values) | 290,000 compounds, 3.8% hits | AID 485317, 2010;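 active means mean replicate inhibition above about 79%, with every replicate also reaching it, limit read from the data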
# Target sequence (P55789 whole entry, looked up): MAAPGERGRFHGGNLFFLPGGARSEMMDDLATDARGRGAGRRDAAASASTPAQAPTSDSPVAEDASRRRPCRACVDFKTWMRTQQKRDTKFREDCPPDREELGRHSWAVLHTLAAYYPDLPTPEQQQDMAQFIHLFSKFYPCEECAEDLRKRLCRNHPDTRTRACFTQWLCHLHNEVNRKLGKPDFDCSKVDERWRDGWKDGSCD
# * marks the source's active call; other numbers are inactive results; · = no result given. This is a sample that favours compounds with a hit; in the whole collection about 4.6% have one here.
SMILES,NLRP3 yeast inh,Arrestin-AP2 inh,DSG3 Ab inh,PolyA inh,NALP1 yeast inh,ALR H2O2 inh
O=C(O)c1cc(S(=O)(=O)Nc2ccc(N3CCCCC3)cc2)ccc1Cl,0.0,-9.8,102.6,10.3,-4.6,98.3*
Cc1cc(N(C)Cc2ccccc2)nc2cc(O)ccc12,14.6,12.7,101.7,0.7,8.6,97.9*
O=C1COc2ccc(C(=O)COC(=O)CCCOc3ccccc3)cc2N1,·,·,82.1*,·,·,·
Cc1c(N=CC=Nc2c(C)n(C)n(-c3ccccc3)c2=O)c(=O)n(-c2ccccc2)n1C,·,·,·,·,-2.0,·
COc1ccc(/C=C2/CCC(CN3CCOCC3)C2=O)cc1 (configuration not stated),·,18.9,90.9,·,·,·
N#Cc1ccsc1NC(=O)CN1CCN(c2ccccc2)CC1,4.9,5.9,104.2,3.8,7.4,33.4
CCN(CC)c1ccc(C2C3CCCCC3(O)CCN2CC(=O)N2CCCCC2)cc1 (configuration not stated),-2.3,4.0,111.2,-5.1,-28.1,98.7*
CN(CC(=O)Nc1ccccc1Cl)C(=O)COC(=O)c1cnccn1,8.8,13.8,122.4,-2.1,9.0,-3.4
Nc1ccc2nc(N)sc2c1,·,5.7,93.7,·,·,·
COC(=O)CSc1nnc2n(-c3ccc(OC)cc3)c(=O)c3c4c(sc3n12)CCCCC4,1.8,10.8,97.1,-6.3,-7.2,-3.4
Cc1oc2c(CN3CCCCC3C)c(O)ccc2c(=O)c1-c1ccc(Br)cc1 (configuration not stated),12.7,12.3,107.6,0.9,7.2,-1.1
Clc1ccccc1C=NNc1ccccn1,·,-4.1,90.5,·,·,·
Cc1nnc(C)c2c(C)n(-c3ccc4ncccc4c3)c(C)c12,-6.0,-5.6,·,-6.5,25.4*,-41.9
Cc1cc(-c2n[nH]c(=S)n2-c2ccccc2)nn1C,9.4,0.1,90.1,4.3,6.1,42.0
Cc1ccc(C)c(-n2c(CNc3ccc(F)cc3)nnc2SCC(N)=O)c1,10.7,-52.9,101.7,24.2,4.0,-6.3
Nc1ccc(S(=O)(=O)NCc2ccccn2)cc1,22.2,-12.0,101.0,-6.4,-4.6,-4.9
CSCCCNC(=S)Nc1ccc(N2CCOCC2)cc1,2.8,-4.5,104.3,-4.3,-3.4,95.0*
CCN(CC)S(=O)(=O)c1cccc(-c2n[nH]c(=S)n2/N=C/c2ccc(OC(F)F)cc2)c1,32.1,-5.9,78.6,7.6,12.9,97.7*
Cc1ccc(SC2CC(=O)N(c3ccc4c(c3)OCCO4)C2=O)cc1 (configuration not stated),19.7,1.1,88.4,-13.0,29.9,97.8*
O=C1OCC(CO)(CO)N=C1NNc1ccccc1[N+](=O)[O-],5.3,36.3,102.5,-11.5,6.9,98.7*
O=C(Cn1cnc2c(nnn2Cc2ccccc2)c1=O)c1ccccc1,9.3,3.7,105.3,-0.1,18.1,-5.6
CN1CCN(CC(O)Cn2c3ccccc3c3ccccc32)CC1 (configuration not stated),0.7,5.5,100.6,14.9,32.1,-109.5
O=C(N/N=C/c1ccc(O)c(O)c1)N/N=C/c1ccc(O)c(O)c1,10.1,32.8,88.6,-7.0,4.9,99.6*
O=C(Nc1ccccc1F)c1ccc2ncsc2c1,23.0,0.5,96.9,-20.0,10.0,·
Cc1noc(C(=O)N2CCN(c3ccccc3)CC2)c1Cl,7.8,23.1,104.0,6.6,14.6,96.4*
CC(=O)c1cccc(NC(=O)c2cc(S(=O)(=O)N3CCCCC3)ccc2N2CCOCC2)c1,·,·,109.5,·,·,·
COc1ccc(NC(=O)COC(=O)CNC(=O)c2cccs2)cc1Cl,5.3,-5.5,·,·,·,-1.1
